APJ agonist: agonists of human apelin receptor APJ, primary screen, CHO-K1 cells, PathHunter beta-arrestin, luminescence | 330,000 tested, 0.11% active | activation, % at 20 µM | 0% DMSO wells, 100% apelin | AID 2520, 2010 | P35414;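 active = activation more than six SD over the plate average, tested at 20 µM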;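 note: 0% = DMSO alone and 100% = apelin-13 at 10 nM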
Target sequence (P35414 whole entry, looked up): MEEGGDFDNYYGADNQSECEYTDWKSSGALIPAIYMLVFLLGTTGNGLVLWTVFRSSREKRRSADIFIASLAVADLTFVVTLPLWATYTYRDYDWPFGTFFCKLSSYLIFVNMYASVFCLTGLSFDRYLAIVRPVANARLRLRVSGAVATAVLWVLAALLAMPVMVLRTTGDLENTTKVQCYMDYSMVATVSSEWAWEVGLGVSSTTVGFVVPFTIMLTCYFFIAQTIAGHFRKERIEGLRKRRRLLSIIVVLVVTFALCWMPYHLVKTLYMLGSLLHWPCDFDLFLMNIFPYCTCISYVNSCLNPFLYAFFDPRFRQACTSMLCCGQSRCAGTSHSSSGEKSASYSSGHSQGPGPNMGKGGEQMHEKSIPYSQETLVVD
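Test system – PathHunter CHO-K1 APJ (AGTRL-1) beta-arrestin reporter cells · Input – 1000 cells/well · Compound – single test compound dose, 20 µM final, 1% DMSO · Times – compound stimulation 90 min at 25 °C, detection 60 min · Technique – beta-gal luminescence · Read-out basis – APJ–arrestin association signal · Control set – negative DMSO alone, positive Apelin-13 at 10 nM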
CCR6 antag: CCR6 receptor antagonists, primary screen, cell-based, CHO-K1, luminescence, beta-arrestin, uHTS | CHO-K1 CCR6 PathHunter beta-arrestin, CCL20-stimulated | inhibition, % at 20 µM | 340,000 tested, 0.49% active | AID 493098, 2011;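 active = compounds whose inhibition of the agonist-driven luminescence signal at 20 µM reaches about 50%, limit read from the data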;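 note: cells stimulated with CCL20 at 14 nM final; plate controls were DMSO with CCL20 for no effect and DMSO without agonist for full effect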
APJ antagonist: antagonists of human apelin receptor APJ, primary screen, CHO-K1 cells, beta-arrestin complementation, luminescence; P35414; inhibition, % at 20 µM; 330,000 tested, 0.32% active; AID 2521, 2010;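 active = inhibition above about 40% at 20 µM, limit read from the data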;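 note: cells challenged with 10 nM apelin-13 agonist together with compound; plate controls were apelin-13 plus DMSO wells for no effect and DMSO wells lacking apelin-13 for full effect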
HTR2A ag: mouse Htr2a agonists via beta-arrestin recruitment, primary screen, cell-based, luminescence. 5-hydroxytryptamine receptor 2A (Mus musculus), P35363. CHO-K1 mHTR2A beta-arrestin complementation; percent of 30 µM serotonin response. activation, % at 7.6 µM. 360,000 tested, 0.66% active;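 active = activation above a run cutoff, the mean activation of all tested compounds plus 3 SD, cut at about 14% in these data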;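 note: 0% = plate median of compound wells and 100% = 30 µM serotonin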
CXCR6 block: CXCR6 receptor inhibitors, primary screen, cell-based, beta-arrestin, luminescence, CHO-K1 PathHunter, 1536-well | 360,000 tested, 0.36% active | inhibition, % at 20 µM | C-X-C chemokine receptor type 6 (Homo sapiens), O00574; in the data active = inhibition above about 34%, passing the limit was not always enough;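 note: antagonist mode with CXCL16 agonist at 10 nM final; 0% = 10 nM CXCL16 with DMSO and 100% = unstimulated wells without agonist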
Target sequence (O00574 whole entry, looked up): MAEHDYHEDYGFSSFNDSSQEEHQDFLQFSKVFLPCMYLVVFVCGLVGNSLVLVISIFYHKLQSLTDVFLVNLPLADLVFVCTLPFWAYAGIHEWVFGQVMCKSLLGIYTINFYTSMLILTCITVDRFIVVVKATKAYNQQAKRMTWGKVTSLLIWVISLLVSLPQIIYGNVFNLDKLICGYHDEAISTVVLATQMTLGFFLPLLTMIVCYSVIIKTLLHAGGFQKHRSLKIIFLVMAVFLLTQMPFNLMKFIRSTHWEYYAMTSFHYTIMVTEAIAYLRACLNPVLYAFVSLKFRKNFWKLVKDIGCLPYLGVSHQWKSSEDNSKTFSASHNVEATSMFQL
EBI2 antag: EBI2 receptor antagonists, beta-arrestin recruitment, primary screen, cell-based, luminescence, 7a,25-OHC stimulation, uHTS. AID 651636, 2012. 360,000 tested, 0.81% active. inhibition, % at 5 µM. 7a,25-OHC stimulated; in the data active = inhibition above about 38%;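 note: enzyme fragment complementation signal reports receptor beta-arrestin coupling in cells; 0% = agonist plus DMSO wells and 100% = wells without agonist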
OPRM1 ag: OPRM1 agonists via beta-arrestin recruitment, confirmation, counter-screen for mouse HTR2A agonist project, cell-based, luminescence, single concentration. shares compounds with HTR2A ag. U2OS OPRM1 beta-arrestin PathHunter; DMSO 0%, DAMGO 9.3 µM 100%. activation, % at 9.3 µM. 2,300 tested, 5.3% active;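 active = mean activation above the mean of DMSO-only wells plus 3 SD, cut at about 0.5% in these data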
m5-HT2A ag conf: mouse HTR2A agonists, beta-arrestin recruitment, confirmation, cell-based, luminescence, CHO-K1 PathHunter, triplicate; shares compounds with HTR2A ag; DMSO 0%, 30 µM serotonin 100%; activation, % at 7.6 µM; 2,300 tested, 19% active;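 active = mean activation across triplicates above the hit threshold derived in the original primary screen, cut at about 15% in these data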
* = called active by the depositor; · = not tested or not shown; ! = a repeat was not active. Most compounds without a hit are left out; they make up all but 2.1% or so of the library.

SMILES	APJ agonist	CCR6 antag	APJ antagonist	HTR2A ag	CXCR6 block	EBI2 antag	OPRM1 ag	m5-HT2A ag conf
Cn1c(O)c(N=Nc2ccc(F)cc2)c2ccccc21	-2.6	16.9	20.2	3.5	6.1	8.0	·	·
Cc1ccccc1C(=O)Nc1cccc(-c2cn3ccccc3n2)c1	0.1	4.6	-4.6	15.9*	-9.7	-4.4	-0.4	-4.9
CN(CCOc1ccccc1)Cc1ccccc1	·	·	·	20.1*	3.2	-2.3	-0.1	37.1*
CC(C)(C)c1ccc(/C=C/C(=O)N2CCOCC2)cc1	-3.0	6.8	-10.2	-2.5	2.7	-9.3	·	·
CN(C)CCN1CCN(C2CN(Cc3cn(Cc4ccccc4)nn3)S(=O)(=O)C2)CC1 (configuration not stated)	·	·	·	19.6*	4.4	-1.2	-0.7	-2.5
CCCCN(C=O)c1c(CC)nc2c(OCC(=O)N3CCOCC3)cccn12	·	·	·	16.4*	-3.0	-2.7	-0.5	-3.3
CCCCN(CC)Cc1ccc(CNC(=S)Nc2ccccc2F)o1	-1.7	13.0	-29.2	-2.0	2.0	-9.5	·	·
CCc1ccc(CN2CCN(C(=O)c3ccco3)CC2)cc1	1.3	14.8	-2.1	15.0*	0.0	-4.5	-0.5	123.2*
OCC[C@H]1C[C@@H](O)[C@H](O)[C@@]2(Cc3ccccc3CO2)O1	-1.9	2.0	-5.5	14.8*	1.3	-5.7	-0.5	-0.4
CC(C)Cn1c(N)c(C(=O)CSc2n[nH]c(N)n2)c(=O)n(C)c1=O	-2.5	-2.7	-48.7	24.9*	8.0	-2.1	-0.6	-2.6
Cc1ccc(N(CC(=O)O)S(C)(=O)=O)cc1	-2.6	1.1	14.3	0.0	-5.7	1.5	·	·
COc1ccccc1N=C1SCC(=O)N1c1ccccc1OC	-3.1	9.9	11.9	2.4	-1.0	-0.7	·	·
COc1cc(OC)cc(C(=O)OCC(=O)c2ccc(S(=O)(=O)N3CCCCC3)cc2)c1	-8.1	32.0	22.3	2.8	23.4	14.4	·	·
COC(=O)c1ccc2nc(-c3ccc(F)cc3)c(Cc3cccc(Cl)c3)n2c1	·	·	·	-4.2	13.3	31.4	·	·
Cc1ccc(NC(=O)c2cc(N3C(=O)CCC3=O)ccc2N2CCOCC2)cc1	-1.5	12.8	-3.6	5.0	2.9	-3.4	·	·
C[C@H](O)CC(=O)O	0.3	5.8	8.1	16.0*!	-5.8	-3.5	-0.5	-3.9
COc1ccc(OC)c(C(=O)N(C)C2CCCN(Cc3ccccc3F)C2)c1 (configuration not stated)	0.8	4.7	4.7	1.6	0.9	2.2	·	·
Cc1cccc(C)c1OCC(=O)Nc1ccccc1C(=O)N1CCOCC1	2.6	15.0	11.8	25.0*	3.4	-5.7	-0.6	0.9
CCOC(=O)c1cnn(-c2ccccc2)c1NC(=O)C(F)(F)C(F)(F)C(F)(F)F	1.8	-4.5	0.3	2.5	7.9	-6.5	·	·
O=C(NCc1ccccn1)c1ccccc1OCc1ccccc1Cl	·	·	·	23.6*	5.5	4.1	-0.4	-6.3
COc1cc(OC)cc(-c2c(-c3ccc(F)cc3)c3cc(-c4ccc5[nH]ccc5c4)ccc3n2C)c1	1.0	6.2	-8.7	14.7*	8.9	-0.7	-0.6	-3.8
CCCCOC(=O)c1ccc(NC(=O)CN2C(=O)NC3(CCCCCC3)C2=O)cc1	-4.1	3.2	2.2	2.3	-6.2	7.4	·	·
Cc1cc(C)n(-c2nnc(C)n2N)n1	-2.6	-7.8	0.2	18.0*	3.9	-1.2	-0.5	-4.5
COc1ccc(OCC(=O)Nc2ccccc2C(=O)N2CCOCC2)cc1	-6.2	4.6	-18.9	0.9	-3.0	-1.3	·	·
COc1ccc(-c2cccc(NS(=O)(=O)c3cccc([N+](=O)[O-])c3)c2)nn1	7.7	9.3	-29.4	17.5*	-4.5	1.8	-0.4	-2.8
SMILES	APJ agonist	CCR6 antag	APJ antagonist	HTR2A ag	CXCR6 block	EBI2 antag	OPRM1 ag	m5-HT2A ag conf
CN=C(c1ccc(C)cc1)n1c(=S)nc(-c2ccc(C)cc2)n(C)c1=S	-5.6	22.9	12.7	15.5*	13.7	26.2	-0.5	-4.6
CCCCCc1cc(=O)oc2c(C(CCN3CCN(c4ccccc4)CC3)c3ccc4c(c3)OCO4)c(OC)cc(OC)c12 (configuration not stated)	1.5	12.7	-9.5	21.8*	13.1	22.0	-0.8	49.1*
O=C(NNC(=O)c1ccccn1)c1cccc([N+](=O)[O-])c1	-4.1	10.9	14.1	-8.8	8.0	-10.9	·	·
O=C(Nc1cccnc1)Nc1ccc(Cl)cc1Cl	-1.7	6.9	6.7	-6.0	-1.6	6.0	·	·
CC(=O)c1nn(-c2ccccc2)cc1C(=O)c1ccc(Br)cc1	-1.1	-10.8	7.2	3.8	-3.2	26.4	·	·
COc1cc2c(cc1OC)C(c1cccnc1)CC(=O)N2 (configuration not stated)	-2.5	-3.3	-74.5	-5.7	-1.2	7.1	·	·
O=C(CN(Cc1ccccc1F)C(=O)c1csnn1)NCc1ccc2c(c1)OCO2	-3.9	17.8	4.6	3.9	0.1	1.3	·	·
O=C(O)c1ccc(Oc2ccc(C(F)(F)F)cn2)cc1	0.3	6.4	-11.8	-2.3	-6.2	-0.6	·	·
O=C(NCC1CCCN(C2Cc3ccccc3C2)C1)c1cccs1 (configuration not stated)	-3.2	5.9	-0.7	18.8*	-3.0	-1.0	-0.1	14.8*
Cc1ccc(C(=O)N/C(=C/c2ccc(-c3cccc([N+](=O)[O-])c3)o2)C(=O)NC(C)C)cc1	0.6	-4.3	-3.8	21.1*	-1.4	-23.7	-0.1	1.1
CCCCNC(=O)C1(C)CCCCN1C(=O)c1ccc2c(c1)CCO2 (configuration not stated)	·	·	·	17.6*	3.9	-10.9	-0.3	0.5
COCCNC(=O)c1cc2c(=O)[nH]c3ccccc3c2s1	-2.0	9.1	5.1	1.3	-9.7	6.2	·	·
Cc1cc(C)c(OCC(=O)NCC2COc3ccccc3O2)c(C)c1 (configuration not stated)	-0.9	12.7	-2.2	24.2*	7.4	0.5	-0.1	16.6*

Screening data deposited in PubChem by several laboratories.
